Article PMC10825549 (JID Innovations, 2023)

Assays:
[1] = biological target: CYP1A2 (Homo sapiens, UniProt P05177); assay: Cytochrome P450 phenotyping; type: in vitro ADME; conditions: recombinant human CYP1A2; with NADPH; 60 minutes; n = 1
Method in brief: (§1)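 Recombinant human CYPs prepared at CYP1A2 200 nM, CYP2B6/2C8 250 nM, CYP2C9 100 nM, CYP2D6 50 nM. Test compound added as 2 μM DMSO dosing solution on ice. Plate prewarmed, then 8 mM NADPH solution or blank buffer added. Incubation 60 min (1A2, 2B6, 2C8) or 30 min (2C9, 2D6). Stopped with acetonitrile plus internal standard; supernatant by LC-MS/MS; n = 1.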

[2] = biological target: CYP2D6 (Homo sapiens, UniProt P10635); assay: Cytochrome P450 phenotyping; type: in vitro ADME; conditions: recombinant human CYP2D6; with NADPH; 30 minutes; n = 1
Method in brief: as §1

[3] = biological target: CYP2C8 (Homo sapiens, UniProt P10632); assay: Cytochrome P450 phenotyping; type: in vitro ADME; conditions: recombinant human CYP2C8; with NADPH; 60 minutes; n = 1
Method in brief: as §1

[4] = system: IL-4; assay: Human whole blood potency, blockade of IL-4; type: cell-based; conditions: unpublished data
[5] = system: IFN-γ; assay: Human whole blood potency, blockade of IFN-γ; type: cell-based; conditions: unpublished data
[6] = biological target: CYP2C9 (Homo sapiens, UniProt P11712); assay: Cytochrome P450 phenotyping; type: in vitro ADME; conditions: recombinant human CYP2C9; with NADPH; 30 minutes; n = 1
Method in brief: as §1

[7] = biological target: CYP3A4 (Homo sapiens, UniProt P08684); assay: Cytochrome P450 phenotyping; type: in vitro ADME; conditions: recombinant human CYP3A4; with NADPH; 30 minutes; n = 1
Method in brief: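 Recombinant human CYP3A4 was prepared at 100 nM, and a 2 μM dosing solution of test compound in DMSO was added on ice. After prewarming, 8 mM NADPH solution or blank buffer was added for 30 minutes. Acetonitrile with internal standard stopped the reaction. The plate was shaken and centrifuged, and the supernatant was analysed by LC-MS/MS; n = 1.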

Chain of CYP2D6 (P10635 whole entry): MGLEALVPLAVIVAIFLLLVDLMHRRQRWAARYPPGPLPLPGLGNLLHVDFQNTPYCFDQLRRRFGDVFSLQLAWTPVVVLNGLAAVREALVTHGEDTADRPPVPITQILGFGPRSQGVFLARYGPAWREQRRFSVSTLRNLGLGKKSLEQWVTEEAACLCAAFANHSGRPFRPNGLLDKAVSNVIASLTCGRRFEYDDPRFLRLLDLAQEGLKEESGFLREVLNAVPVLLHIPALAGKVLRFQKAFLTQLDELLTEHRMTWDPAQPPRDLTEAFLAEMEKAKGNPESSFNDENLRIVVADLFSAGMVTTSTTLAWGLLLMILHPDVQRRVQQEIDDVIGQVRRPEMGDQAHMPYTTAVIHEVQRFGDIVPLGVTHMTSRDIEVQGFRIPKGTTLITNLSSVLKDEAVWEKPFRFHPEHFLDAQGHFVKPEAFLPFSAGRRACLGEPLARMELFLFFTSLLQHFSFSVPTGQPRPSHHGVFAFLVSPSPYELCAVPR
Chain of CYP3A4 (P08684 whole entry): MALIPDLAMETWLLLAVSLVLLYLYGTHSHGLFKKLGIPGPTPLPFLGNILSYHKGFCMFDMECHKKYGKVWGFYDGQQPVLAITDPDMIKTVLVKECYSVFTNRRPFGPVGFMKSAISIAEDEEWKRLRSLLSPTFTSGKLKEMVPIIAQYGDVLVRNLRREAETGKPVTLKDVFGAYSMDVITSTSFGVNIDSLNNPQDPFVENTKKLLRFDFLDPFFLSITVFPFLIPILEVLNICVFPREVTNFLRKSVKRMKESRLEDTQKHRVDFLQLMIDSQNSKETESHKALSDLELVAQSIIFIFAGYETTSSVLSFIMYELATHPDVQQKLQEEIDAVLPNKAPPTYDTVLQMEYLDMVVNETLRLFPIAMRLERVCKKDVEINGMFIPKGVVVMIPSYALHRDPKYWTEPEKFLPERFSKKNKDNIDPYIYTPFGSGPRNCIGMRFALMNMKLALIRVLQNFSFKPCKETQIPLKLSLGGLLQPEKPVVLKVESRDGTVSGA
Chain of CYP1A2 (P05177 whole entry): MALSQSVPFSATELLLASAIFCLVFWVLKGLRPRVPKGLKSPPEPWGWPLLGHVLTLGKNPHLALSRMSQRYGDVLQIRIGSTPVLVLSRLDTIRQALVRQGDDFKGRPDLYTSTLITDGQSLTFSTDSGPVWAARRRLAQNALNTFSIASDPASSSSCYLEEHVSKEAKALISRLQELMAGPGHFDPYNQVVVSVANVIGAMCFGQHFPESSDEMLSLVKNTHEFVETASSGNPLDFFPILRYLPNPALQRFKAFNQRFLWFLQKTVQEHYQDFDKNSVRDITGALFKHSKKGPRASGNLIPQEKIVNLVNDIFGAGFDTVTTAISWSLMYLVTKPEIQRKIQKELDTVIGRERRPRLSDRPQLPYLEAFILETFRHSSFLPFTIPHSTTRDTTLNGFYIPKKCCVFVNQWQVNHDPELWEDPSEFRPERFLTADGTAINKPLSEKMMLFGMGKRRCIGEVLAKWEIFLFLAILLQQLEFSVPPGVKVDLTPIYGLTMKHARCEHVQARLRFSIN
Chain of CYP2C8 (P10632 whole entry): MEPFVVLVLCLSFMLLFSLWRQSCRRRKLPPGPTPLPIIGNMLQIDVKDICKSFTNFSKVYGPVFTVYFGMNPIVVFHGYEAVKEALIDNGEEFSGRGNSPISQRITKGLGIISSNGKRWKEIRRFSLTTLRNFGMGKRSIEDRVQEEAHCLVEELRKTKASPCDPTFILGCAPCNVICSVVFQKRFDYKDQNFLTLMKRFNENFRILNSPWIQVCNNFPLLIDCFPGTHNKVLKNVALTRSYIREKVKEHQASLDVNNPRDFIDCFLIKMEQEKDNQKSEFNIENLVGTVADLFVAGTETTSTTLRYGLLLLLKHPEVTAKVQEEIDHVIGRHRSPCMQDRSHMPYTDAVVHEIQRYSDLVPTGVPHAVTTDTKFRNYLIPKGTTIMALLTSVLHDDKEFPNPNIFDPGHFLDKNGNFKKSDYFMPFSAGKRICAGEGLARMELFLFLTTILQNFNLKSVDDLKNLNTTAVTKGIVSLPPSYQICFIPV
Chain of CYP2C9 (P11712 whole entry): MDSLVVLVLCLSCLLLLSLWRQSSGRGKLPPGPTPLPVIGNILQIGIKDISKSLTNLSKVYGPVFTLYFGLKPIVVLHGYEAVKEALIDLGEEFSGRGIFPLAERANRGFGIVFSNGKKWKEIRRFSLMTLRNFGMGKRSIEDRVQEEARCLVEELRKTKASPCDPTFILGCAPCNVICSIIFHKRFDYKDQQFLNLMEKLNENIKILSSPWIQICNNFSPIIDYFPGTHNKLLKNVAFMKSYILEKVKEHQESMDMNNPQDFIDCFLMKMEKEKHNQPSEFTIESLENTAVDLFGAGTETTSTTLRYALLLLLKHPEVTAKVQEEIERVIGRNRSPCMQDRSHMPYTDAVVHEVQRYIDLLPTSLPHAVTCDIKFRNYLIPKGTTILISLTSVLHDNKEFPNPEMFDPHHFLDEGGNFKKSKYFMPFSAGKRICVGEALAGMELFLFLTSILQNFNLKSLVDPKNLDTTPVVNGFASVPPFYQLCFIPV

## CCOc1ccc(NC(C)=O)cc1 [phenacetin, reference compound]
[1]
  Percentage Remaining: 15.1%

## CCc1cccc2cc(C(O)CNC(C)(C)C)oc12 (stereo not shown) [bufuralol]
[2]
  Percentage Remaining: 2.48%

## CC(=O)O[C@H]1C(=O)[C@@]2(C)[C@H]([C@H](OC(=O)c3ccccc3)[C@]3(O)C[C@H](OC(=O)[C@H](O)[C@@H](NC(=O)c4ccccc4)c4ccccc4)C(C)=C1C3(C)C)[C@]1(OC(C)=O)CO[C@@H]1C[C@@H]2O [paclitaxel, reference compound]
[3]
  Percentage Remaining: 0.852%

## N#CC[C@H](C1CCCC1)n1cc(-c2ncnc3[nH]ccc23)cn1 [ruxolitinib]
[4]
  level required for blockade of IL-4 (human whole blood potency): 564 nM
[5]
  level required for blockade of IFN-γ (human whole blood potency): 305 nM

## O=C(O)Cc1ccccc1Nc1c(Cl)cccc1Cl [diclofenac]
[6]
  Percentage Remaining: 2.83%

## Cc1ncc2n1-c1ccc(Cl)cc1C(c1ccccc1F)=NC2 [midazolam, reference compound]
[7]
  Percentage Remaining: 0.252%
